Measurements from ChEMBL document CHEMBL3763045, “Design, Synthesis, and Pharmacological Evaluation of Novel N-Acylhydrazone Derivatives as Potent Histone Deacetylase 6/8 Dual Inhibitors” (J Med Chem, 2016).
Converted amounts (≈) assume the structure as drawn. The source made the active and inactive calls. The rule behind the calls is not given here.

Columns and labels:
[1] = Aqueous solubility of the compound in buffer at pH 7.4 after 24 hrs by spectrophotometric method; format: physicochemical
In short: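 Water solubility in pH 7.4 buffer, measured spectrophotometrically by the method of Schneider and coworkers.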

[2] = Chemical stability of the compound in acidic buffer assessed as compound recovery at pH 2 after 4 hrs by HPLC-PDA analysis; format: physicochemical
In short: (§1)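 Compounds stirred in pH 7.4 or pH 2 buffer at 37 °C for 240 min; percentage of compound recovered followed over time (30 min and 4 h points). Triplicate runs, values averaged.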

HepG2 [3] = assay: Effect on cell cycle distribution in human HepG2 cells assessed as accumulation at SubG1 phase at 5 to 10 uM after 24 to 48 hrs by propidium iodide staining-based flow cytometry; format: functional
In short: (§2)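 Cell cycle of HepG2 cells by flow cytometry after 5 or 10 µM for 24 and 48 h, giving SubG1, G0/G1, S and G2/M fractions. ANOVA with Tukey's post-test against control.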

[4] = biological target: T1, Protein deacetylase HDAC6 (Homo sapiens, UniProt Q9UBN7); assay: Inhibition of recombinant human HDAC6 by fluorimetry
T1 sequence (Q9UBN7 whole entry): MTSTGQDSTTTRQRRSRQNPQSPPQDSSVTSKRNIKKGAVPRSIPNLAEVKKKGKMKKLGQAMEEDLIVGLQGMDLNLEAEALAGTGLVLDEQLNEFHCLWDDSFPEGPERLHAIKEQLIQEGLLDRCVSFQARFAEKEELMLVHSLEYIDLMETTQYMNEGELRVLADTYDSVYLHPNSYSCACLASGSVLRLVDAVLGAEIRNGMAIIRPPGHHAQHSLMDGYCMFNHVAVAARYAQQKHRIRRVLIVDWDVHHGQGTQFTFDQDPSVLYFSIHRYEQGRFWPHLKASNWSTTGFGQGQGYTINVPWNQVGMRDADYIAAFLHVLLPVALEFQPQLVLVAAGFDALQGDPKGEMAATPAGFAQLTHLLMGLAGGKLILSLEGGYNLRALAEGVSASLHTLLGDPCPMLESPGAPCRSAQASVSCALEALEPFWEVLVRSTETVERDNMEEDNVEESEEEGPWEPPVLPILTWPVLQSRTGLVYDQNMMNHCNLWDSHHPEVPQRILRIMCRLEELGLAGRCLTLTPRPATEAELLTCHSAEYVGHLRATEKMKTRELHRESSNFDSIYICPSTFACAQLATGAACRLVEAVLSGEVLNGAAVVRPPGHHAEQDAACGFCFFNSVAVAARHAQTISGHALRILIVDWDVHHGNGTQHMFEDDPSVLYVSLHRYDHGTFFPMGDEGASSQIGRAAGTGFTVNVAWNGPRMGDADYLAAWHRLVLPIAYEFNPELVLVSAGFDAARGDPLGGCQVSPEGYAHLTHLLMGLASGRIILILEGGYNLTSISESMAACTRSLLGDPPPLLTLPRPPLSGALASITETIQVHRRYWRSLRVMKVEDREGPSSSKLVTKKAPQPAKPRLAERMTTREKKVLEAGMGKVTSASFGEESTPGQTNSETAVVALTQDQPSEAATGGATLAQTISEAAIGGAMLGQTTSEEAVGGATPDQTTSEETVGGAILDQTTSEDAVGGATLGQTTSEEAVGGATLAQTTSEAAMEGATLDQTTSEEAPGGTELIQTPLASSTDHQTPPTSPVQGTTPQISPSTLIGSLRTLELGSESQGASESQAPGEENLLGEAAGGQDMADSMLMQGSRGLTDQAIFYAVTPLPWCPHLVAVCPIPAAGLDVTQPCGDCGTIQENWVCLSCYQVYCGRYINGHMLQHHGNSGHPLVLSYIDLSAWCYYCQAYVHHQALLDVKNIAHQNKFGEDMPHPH

HepG2 [5] = assay: Antiproliferative activity against human HepG2 cells assessed as reduction in cell viability at 40 uM after 48 hrs by MTS assay; format: functional, cell-based
Histone deacetylase 1 = Histone deacetylase 1 (Homo sapiens, UniProt Q13547); assay: Inhibition of recombinant human HDAC1 by fluorimetry
Histone deacetylase 1, sequence (Q13547 whole entry): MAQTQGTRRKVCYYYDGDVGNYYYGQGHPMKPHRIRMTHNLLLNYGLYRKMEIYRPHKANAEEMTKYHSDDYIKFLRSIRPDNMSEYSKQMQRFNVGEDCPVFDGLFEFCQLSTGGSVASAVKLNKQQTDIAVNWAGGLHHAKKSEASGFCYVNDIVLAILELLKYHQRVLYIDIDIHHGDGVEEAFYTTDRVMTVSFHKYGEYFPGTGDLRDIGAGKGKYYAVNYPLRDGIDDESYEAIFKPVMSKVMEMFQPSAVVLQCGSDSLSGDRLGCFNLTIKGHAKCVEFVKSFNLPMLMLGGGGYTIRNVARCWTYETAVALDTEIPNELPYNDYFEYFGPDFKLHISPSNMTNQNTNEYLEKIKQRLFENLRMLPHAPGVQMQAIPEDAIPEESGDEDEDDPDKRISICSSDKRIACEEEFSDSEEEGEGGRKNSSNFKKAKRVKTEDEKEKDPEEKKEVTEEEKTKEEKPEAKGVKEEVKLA

HepG2 [6] = assay: Induction of apoptosis in human HepG2 cells at 5 to 10 uM after 24 hrs by TUNEL assay; format: functional, cell-based
In short: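 HepG2 cells treated 24 h (5 and 10 µM for TUNEL, 5 µM for caspase 3/7). Apoptosis scored by flow cytometry as TUNEL-positive frequency and as cells with activated caspase 3/7. Doxorubicin positive control; ANOVA with Tukey's post-test.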

Histone deacetylase 8 = biological target: T2, Histone deacetylase 8 (Homo sapiens, UniProt Q9BY41); assay: Inhibition of recombinant human HDAC8 by fluorimetry
T2 sequence (Q9BY41 whole entry): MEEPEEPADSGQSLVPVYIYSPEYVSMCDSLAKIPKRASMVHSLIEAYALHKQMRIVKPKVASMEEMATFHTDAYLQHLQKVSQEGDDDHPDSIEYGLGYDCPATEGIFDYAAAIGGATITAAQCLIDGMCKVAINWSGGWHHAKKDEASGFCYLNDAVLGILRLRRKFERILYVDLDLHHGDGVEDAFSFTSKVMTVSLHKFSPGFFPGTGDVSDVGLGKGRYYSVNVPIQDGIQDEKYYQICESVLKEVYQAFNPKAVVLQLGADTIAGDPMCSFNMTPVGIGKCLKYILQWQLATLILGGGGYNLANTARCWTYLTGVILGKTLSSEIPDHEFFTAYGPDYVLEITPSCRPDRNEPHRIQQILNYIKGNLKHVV

HepG2 [7] = assay: Antiproliferative activity against human HepG2 cells assessed as reduction in cell viability after 48 hrs by MTS assay; format: functional, cell-based; conditions: HepG2, 48 h
HepG2 [8] = assay: Effect on cell cycle distribution in human HepG2 cells assessed as decrease in S phase at 5 to 10 uM after 24 to 48 hrs by propidium iodide staining-based flow cytometry; format: functional; in short: as §2
[9] = Chemical stability of compound in phosphate dibasic buffer assessed as compound degradation at pH 7.4 by HPLC-PDA analysis; format: physicochemical; conditions: read-out: Drug degradation; in short: as §1
HepG2 [10] = assay: Effect on cell cycle distribution in human HepG2 cells assessed as decrease in G0/G1 phase at 5 to 10 uM after 24 to 48 hrs by propidium iodide staining-based flow cytometry; format: functional; in short: as §2
[11] = Chemical stability of the compound in acidic buffer assessed as compound recovery at pH 2 after 30 mins by HPLC-PDA analysis; format: physicochemical; conditions: acidic buffer, pH 2; read-out: Drug recovery; in short: as §1
HT-144 = assay: Antiproliferative activity against human HT144 cells assessed as reduction in cell viability at 40 uM after 48 hrs by MTS assay; format: functional, cell-based
MCF7 = assay: Antiproliferative activity against human MCF7 cells assessed as reduction in cell viability at 40 uM after 48 hrs by MTS assay; format: functional, cell-based
In short: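 MCF-7 cells exposed at 40 µM for 48 h, viability by MTS; ANOVA with Tukey's post-test against control.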

[12] = Antiproliferative activity against human HT144 cells assessed as reduction in cell viability after 48 hrs by MTS assay; format: functional, cell-based; conditions: HT-144, 48 h
Histone deacetylase 2 = Histone deacetylase 2 (Homo sapiens, UniProt Q92769); assay: Inhibition of recombinant human HDAC2 by fluorimetry
Histone deacetylase 2, sequence (Q92769 whole entry): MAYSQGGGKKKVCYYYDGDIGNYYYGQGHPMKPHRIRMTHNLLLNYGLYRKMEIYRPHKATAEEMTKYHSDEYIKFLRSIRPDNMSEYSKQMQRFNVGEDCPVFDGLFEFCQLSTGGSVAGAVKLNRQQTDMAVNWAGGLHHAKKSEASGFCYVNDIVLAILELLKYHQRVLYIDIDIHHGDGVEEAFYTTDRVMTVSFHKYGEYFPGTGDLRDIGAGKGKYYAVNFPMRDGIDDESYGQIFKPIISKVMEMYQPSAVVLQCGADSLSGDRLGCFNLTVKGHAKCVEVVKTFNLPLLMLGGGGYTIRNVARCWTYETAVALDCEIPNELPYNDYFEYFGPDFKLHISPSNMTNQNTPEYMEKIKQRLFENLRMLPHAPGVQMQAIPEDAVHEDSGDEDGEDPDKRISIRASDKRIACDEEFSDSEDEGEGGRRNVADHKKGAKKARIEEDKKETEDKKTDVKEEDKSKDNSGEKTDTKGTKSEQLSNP

[13] = Chemical stability of the compound in acidic buffer assessed as compound hydrolysis at pH 2 measured for 240 mins by HPLC-PDA analysis; format: physicochemical; conditions: pH 2, 4 h; in short: as §1
[14] = Lipophilicity, logD of the compound at pH 7.4 after 4 hrs; format: physicochemical; conditions: buffer
[15] = Ionization constant, pKa of the compound in buffer measured over 3 hrs by UV spectrometry; format: physicochemical
[16] = biological target: T3, Protein deacetylase HDAC6 (Homo sapiens) (UniProt Q9UBN7); assay: Inhibition of HDAC6 in human A549 cells assessed as induction of tubulin acetylation at 27 to 54 nM after 24 hrs by Western blotting analysis; format: cell-based
T3 sequence (whole entry): T1 sequence (Q9UBN7 whole entry)
In short: (§3)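 Calu-1 and A549 cells treated 24 h, acetylated tubulin detected by western blot with GAPDH as loading control. DMSO vehicle control; one representative of three independent experiments.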

Calu-1 = assay: Inhibition of cell migration in human Calu1 cells at 27 and 54 nM after 48 hrs by scratch test; format: functional, cell-based
In short: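 Calu-1 migration by scratch test after 48 h treatment. DMSO vehicle control; one representative of three independent experiments.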

[17] = biological target: Histone deacetylase (Rattus norvegicus) (UniProt Q6P6W3+Q99P99+Q99P96+Q4QQW4+Q99P97+Q5RJZ2+B1WBY8); assay: Inhibition of HDAC in rat liver at 1 uM by fluorimetry
In short: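 Rat liver HDAC preparation, non-selective enzyme assay, test compounds at 1 µM; % inhibition is the mean of two experiments.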

Histone deacetylase = assay: Inhibition of HDAC in rat liver by fluorimetry
In short: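 Rat liver HDAC IC50 from a six-point enzyme assay, three-fold serial dilution starting at 3 µM or 1 µM depending on compound; mean of two experiments ± SD.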

[18] = biological target: T3, Protein deacetylase HDAC6 (Homo sapiens); assay: Inhibition of HDAC6 in human Calu1 cells assessed as induction of tubulin acetylation at 27 to 54 nM after 24 hrs by Western blotting analysis; format: cell-based; conditions: Calu-1; in short: as §3

COC(=O)c1cccc(/C=N/N(C)C(=O)c2ccc(N(C)C)cc2)c1
solubility at 24 h [1]: 8.2 µM (≈ 2.78 µg/mL)

C/C(=N\NC(=O)c1ccc(N(C)C)cc1)c1ccc(C(=O)NO)cc1
solubility at 24 h [1]: 6.2 µM (≈ 2.11 µg/mL) | Stability ([2]; buffer, pH 2, 4 h): Unstable | Activity (HepG2 [3]): Active | IC50 [4]: 0.056 µM | Activity (HepG2 [5]): Active | IC50 (Histone deacetylase 1): > 3 µM | Activity (HepG2 [6]): Active | IC50 (Histone deacetylase 8): 0.11 µM | IC50 (HepG2 [7]): 11.5 µM | Activity (HepG2 [8]): Active | degraded [9]: > 15% | Activity (HepG2 [10]): Active | remaining at 0.5 h [11]: 6% | Activity (HT-144): Active | Activity (MCF7): Active | IC50 [12]: 20 µM | IC50 (Histone deacetylase 2): > 3 µM | Stability [13]: Unstable

CN(/N=C/c1ccc(C(=O)NO)cc1)C(=O)c1ccc(N(C)C)cc1
solubility at 24 h [1]: > 64 µM | logD at 4 h [14]: 0.98 | pKa at 3 h [15]: 8.1 | remaining at 4 h ([2]; acidic buffer, pH 2, read-out: Drug recovery): 70% | inhibition [16]: Active | IC50 [4]: 0.027 µM | Activity (HepG2 [5]): Active | IC50 (Histone deacetylase 1): > 3 µM | inhibition (Calu-1): Active | IC50 (Histone deacetylase 8): 0.13 µM | inhibition [17]: 90.4% | IC50 (HepG2 [7]): 24.1 µM | degraded [9]: > 15% | IC50 (Histone deacetylase): 0.018 µM | Activity (HT-144): Active | Activity (MCF7): Active | IC50 [12]: 36.1 µM | inhibition [18]: Active | IC50 (Histone deacetylase 2): > 3 µM | Stability [13]: Unstable

COC(=O)c1ccc(/C=N/NC(=O)c2ccc(N(C)C)cc2)cc1
solubility at 24 h [1]: 1.7 µM (≈ 0.553 µg/mL)

CN(/N=C/c1ccc(C(=O)O)cc1)C(=O)c1ccc(N(C)C)cc1
solubility at 24 h [1]: > 67 µM | inhibition [17]: -8.7%

CN(/N=C/c1cccc(C(=O)O)c1)C(=O)c1ccc(N(C)C)cc1
solubility at 24 h [1]: > 67 µM | inhibition [17]: -5.8%

COC(=O)c1ccc(/C=N/N(C)C(=O)c2ccc(N(C)C)cc2)cc1
solubility at 24 h [1]: 1.4 µM (≈ 0.475 µg/mL)
